Experimental data as given in paper PMC2754042 (Journal of medicinal chemistry, 2008).
pIC50: −log10 of the molar value. Where a name gives a salt, the structure may show the parent alone. Where a SMILES comes first, the peptide text is derived from it. The star is where a group is joined. Cbz = O=C(OCc1ccccc1)*

Columns and labels:
[1] = test system: sixty human tumor cell lines; assay: NCI sixty cell panel, mean of full panel; type: cell-based; settings: for GI50: read-out: pGI50 MG-MID (converted); for CC50: read-out: pLC50 MG-MID (converted); for IC (TGI): read-out: pTGI MG-MID
[2] = test system: Renal cancer cell lines; assay: NCI sixty cell panel, renal subpanel; type: cell-based; settings: Homo sapiens, read-out: pTGI Renal
[3] = test system: Breast cancer cell lines; assay: NCI sixty cell panel, breast subpanel; type: cell-based; settings: Homo sapiens, read-out: pTGI Breast
[4] = test system: Melanoma cell lines; assay: NCI sixty cell panel, melanoma subpanel; type: cell-based; settings: Homo sapiens, read-out: pTGI Melanoma
[5] = test system: Colon cancer cell lines; assay: NCI sixty cell panel, colon subpanel; type: cell-based; settings: Homo sapiens, read-out: pTGI Colon
[6] = test system: Ovarian cancer cell lines; assay: NCI sixty cell panel, ovarian subpanel; type: cell-based; settings: Homo sapiens, read-out: pTGI Ovarian
[7] = test system: C-erbB2; assay: Stability of C-erbB2 and β-actin in MCF-7 cells; type: cell-based, human; settings: Western blot
In short: (§1)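 MCF7 cells (1×10^6) seeded in six-well plates and grown overnight. Cycloheximide (100 µmol/L) given alone, with MG-132 (10 µmol/L), or with test compound for 8 and 16 h in total. Lysates Western blotted with polyclonal anti-BCA2 (1:800), monoclonal anti-β-actin (1:5000) and monoclonal anti-C-erbB2 (1:2000). Band mean grey value and integrated density expressed relative to control sample; protein levels normalised to β-actin.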

[8] = test system: HL60 and HL60 ρ^0 cells; assay: 2-day MTT cell proliferation assay in HL60 and HL60ρ0 cells; type: cell-based; settings: Homo sapiens, HL-60, 48 h, read-out: IC50 for cell proliferation
In short: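 Cells exposed to test compound for 48 h, then MTT reduction read as a measure of proliferation. IC50 for cell proliferation derived from the readings.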

[9] = test system: PMET, B1647, HEL and M07e; assay: PMET inhibition in human leukemic cell lines B1647, HEL and M07e; type: cell-based; settings: read-out: PMET inhibition IC50
In short: (§2)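 Plasma membrane electron transport assay: leukemic cells (10^5 per well in 0.1 ml) pretreated 30 min with test compound in DMSO (<0.1% final). WST-1 and mPMS then added (final 500 µM and 20 µM). WST-1 reduction followed in real time at 450 nm and expressed as % of control.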

[10] = test system: panel of 36 human tumor cell lines; assay: Oncotest 36 cell line assay; type: cell-based; settings: four days exposure
In short: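 Panel of 36 lines: 24 derived from patient tumor xenografts passaged subcutaneously in nude mice, 12 commercial. Grown at 37°C, 5% CO2, in RPMI 1640 with 10% fetal calf serum and 0.1 mg/ml gentamicin. Test compound added one day after plating, at 5 concentrations, for four days. DNA content read by propidium iodide fluorescence. Three independent experiments, each in triplicate; IC70 values.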

[11] = test system: HL-60-TB leukemia; assay: Human tumor xenograft in nude mice; type: in vivo; settings: HL-60-TB leukemia xenograft in nude mice
[12] = test system: leukemia cell lines HL-60, K562, MOLT-4, CCRF-CEM, RPMI-8226, SR; assay: Hollow fiber assay; type: in vivo, human; settings: panel of six leukemia cell lines
[13] = test system: plasma membrane electron transport (PMET), HL60 and HL60ρ^0 cells; assay: PMET inhibition; type: cell-based, human; settings: at 200 µM, 30 min pretreatment
In short: as §2

[14] = test system: Prostate cancer cell lines; assay: cells; type: cell-based; settings: Homo sapiens, read-out: pTGI Prostate
[15] = test system: Leukemia cell lines; assay: NCI sixty cell panel, leukemia subpanel; type: cell-based; settings: Homo sapiens; for IC (TGI): read-out: pTGI Leukemia
[16] = test system: BCA2; assay: Analysis of BCA2 protein stability in MCF7 cells; type: cell-based, human; settings: MCF-7 cells, in the presence of cycloheximide (CHX), 16 h
In short: as §1

[17] = test system: CNS cancer cell lines; assay: cells; type: cell-based; settings: Homo sapiens, read-out: pTGI CNS
[18] = test system: NSCLC cell lines; assay: NCI sixty cell panel, NSCLC subpanel; type: cell-based; settings: Homo sapiens, read-out: pTGI NSCLC

| Compound | GI50 [1] [µM] | CC50 [1] [µM] | IC (TGI) [1] [µM] | further results |
| --- | --- | --- | --- | --- |
| O=C1Nc2ccccc2/C1=C\c1cccc(/C=C2/C(=O)Nc3ccccc32)n1 [Compound 3a] | 0.457 | 14.1 | – | IC (TGI) [2]: 1.62 µM; IC (TGI) [3]: 2 µM |
| O=C1Nc2cccc(Cl)c2/C1=C\c1cccc(/C=C2/C(=O)Nc3cccc(Cl)c32)n1 [Compound 3b] | 0.457 | – | – | IC (TGI) [4]: 3.16 µM; IC (TGI) [5]: 5.01 µM; IC (TGI) [6]: 2.82 µM; effects on β-actin or the oncogenic receptor C-erbB2 [7]: No effects; pIC50 [8]: 5.10 to 5.52; pIC50 [9]: 4.52 to 4.82; mean IC70 [10]: 0.35 µg/mL |
| O=C1Nc2ccc(Cl)cc2/C1=C\c1cccc(/C=C2/C(=O)Nc3ccc(Cl)cc32)n1 [Compound 3c] | 1.07 | 16.2 | 3.39 | pIC50 [8]: 5.10 to 5.52 |
| COc1ccc2c(c1)/C(=C\c1cccc(/C=C3/C(=O)Nc4ccc(OC)cc43)n1)C(=O)N2 [Compound 3d] | 1.2 | 39.8 | 7.08 | IC (TGI) [4]: 3.98 µM; distal site antitumor activity in xenograft [11]: did not show significant activity; hollow fiber assay combined i.p. + s.c. score [12]: 22; pIC50 [9]: 4.35 to 4.52; mean IC70 [10]: 0.56 µg/mL |
| O=C1Nc2ccc(O)cc2/C1=C\c1cccc(/C=C2/C(=O)Nc3ccc(O)cc32)n1 [Compound 3e] | 39.8 | 97.7 | 87.1 | pIC50 [9]: 4.30 to 4.40 |
| O=C(O)CCC(=O)c1ccc2c(c1)/C(=C\c1cccc(/C=C3/C(=O)Nc4ccc(C(=O)CCC(=O)O)cc43)n1)C(=O)N2 [Compound 3f] | 75.9 | – | 95.5 | – |
| CN(C)c1ccc2c(c1)/C(=C\c1cccc(/C=C3/C(=O)Nc4ccc(N(C)C)cc43)n1)C(=O)N2 [Compound 3g] | 5.37 | 91.2 | 40.7 | IC (TGI) [2]: 50.1 µM; PMET inhibition [13]: inactive |
| O=C1Nc2ccc(F)cc2/C1=C\c1cccc(/C=C2/C(=O)Nc3ccc(F)cc32)n1 [Compound 3h] | 3.24 | 60.3 | 11.7 | IC (TGI) [6]: 25.1 µM |
| O=C1Nc2ccc(C(=O)O)cc2/C1=C\c1cccc(/C=C2/C(=O)Nc3ccc(C(=O)O)cc32)n1 [Compound 3i] | – | 89.1 | 83.2 | PMET inhibition [13]: inactive |
| O=C1Nc2ccc(Br)cc2/C1=C\c1cccc(/C=C2/C(=O)Nc3ccc(Br)cc32)n1 [Compound 3j] | 8.32 | 56.2 | – | IC (TGI) [6]: 25.7 µM |
| O=C1Nc2ccc(S(=O)(=O)O)cc2/C1=C\c1cccc(/C=C2/C(=O)Nc3ccc(S(=O)(=O)O)cc32)n1 [Compound 3k] | 97.7 | – | – | – |
| O=C1Nc2cc(Cl)ccc2/C1=C\c1cccc(/C=C2/C(=O)Nc3cc(Cl)ccc32)n1 [Compound 3l] | 2.04 | 39.8 | 8.71 | – |
| Cc1cc2c(cc1O)/C(=C\c1cccc(/C=C3/C(=O)Nc4cc(C)c(O)cc43)n1)C(=O)N2 [Compound 3m] | 69.2 | – | 97.7 | – |
| COc1cc2c(cc1C)NC(=O)/C2=C/c1cccc(/C=C2/C(=O)Nc3cc(C)c(OC)cc32)n1 [Compound 3n] | 51.3 | – | 95.5 | – |
| CN1C(=O)/C(=C/c2cccc(/C=C3/C(=O)N(C)c4ccccc43)n2)c2ccccc21 [Compound 3o] | 8.13 | 49 | 26.9 | IC (TGI) [14]: 39.8 µM; PMET inhibition [13]: inactive; IC (TGI) [15]: 15.8 µM |
| COc1ccc2c(c1)/C(=C\c1cccc(/C=C3/C(=O)N(C)c4ccc(OC)cc43)n1)C(=O)N2C [Compound 3p] | 1.74 | 43.7 | 12.3 | IC (TGI) [6]: 31.6 µM; IC (TGI) [3]: 20 µM; GI50 ([15]; read-out: pGI50 Leukemia (converted)): 1.17 µM |
| O=C1Nc2ccccc2/C1=c1/[nH]c(=O)/c(=C2/C(=O)Nc3ccccc32)[nH]c1=O [Compound 7a] | 89.1 | – | – | – |
| CC(=O)n1c(=O)/c(=C/c2c[nH]c3ccccc23)n(C(C)=O)c(=O)/c1=C/c1c[nH]c2ccccc12 [Compound 8a] | 74.1 | – | 91.2 | IC (TGI) [2]: 50.1 µM; PMET inhibition [13]: inactive |
| O=c1[nH]/c(=C\c2c[nH]c3ccccc23)c(=O)[nH]/c1=C\c1c[nH]c2ccccc12 [Compound 9a] | 81.3 | – | – | PMET inhibition [13]: inactive |
| COc1ccc2[nH]cc(/C=c3\[nH]c(=O)/c(=C/c4c[nH]c5ccc(OC)cc45)[nH]c3=O)c2c1 [Compound 9b] | 93.3 | – | – | – |
| CC(C)C[C@@H](C=O)NC(=O)[C@H](CC(C)C)NC(=O)[C@H](CC(C)C)NC(=O)OCc1ccccc1 [MG-132, Z-Leu-Leu-Leu-al] (Cbz-Leu-Leu-Leu-aldehyde) | – | – | – | increase of BCA2 protein compared to CHX treatment [16]: more than 10 fold |
| CC[C@]1(O)C[C@H]2CN(CCc3c([nH]c4ccccc34)[C@@](C(=O)OC)(c3cc4c(cc3OC)N(C=O)[C@H]3[C@@](O)(C(=O)OC)[C@H](OC(C)=O)[C@]5(CC)C=CCN6CC[C@]43[C@@H]65)C2)C1 [Vincrist ine sulfate, reference compound] | 0.2 | – | 10 | IC (TGI) [14]: 6.31 µM; IC (TGI) [4]: 7.94 µM; IC (TGI) [2]: 20 µM; IC (TGI) [5]: 3.98 µM; IC (TGI) [6]: 20 µM; IC (TGI) [3]: 7.94 µM; IC (TGI) [17]: 6.31 µM; IC (TGI) [15]: 15.8 µM; IC (TGI) [18]: 15.8 µM |
